MDM2 E3 inh – inhibitors of human Mdm2 E3 ubiquitin ligase. signal enhancement, % at 5 µM. Q00987. hit rate 0.11% among 210,000. AID 1230. cell-based MDM2 ubiquitination luciferase reporter, 2 h; 0 = plate control, 100 = twice control, blank-subtracted;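 active = signal enhancement of 30% or more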;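 note: luminescence tracks abundance of the self-degrading MDM2-luciferase fusion protein; higher signal means inhibition of MDM2 E3 ligase activity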
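Material: stable MDM2–luciferase fusion reporter cells / Quantity: 2000 cells/well / Dosing: single 5 µM compound dose, 0.2% final DMSO / Buffer or medium: DMEM / Schedule: 4 h cell settling then 2 h compound exposure, 37 °C / Detection: luminescence with SteadyLite reagent, 15 min at room temperature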
S1P3 antagonist – antagonists of human S1P3 receptor; hit rate 0.27% among 170,000; CHO S1P3 NFAT-BLA reporter, FRET fluorescence, antagonist mode; inhibition, % at 4.98 µM;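 active = inhibition above the plate cutoff, the mean inhibition of test wells on that plate plus 3 SD, cut at about 28% in these data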;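 note: cells challenged with S1P at its EC80 of 0.8 µM; blue over green emission ratio from cleaved BLA substrate after 4 h stimulation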
Target sequence (Q99500 whole entry, looked up): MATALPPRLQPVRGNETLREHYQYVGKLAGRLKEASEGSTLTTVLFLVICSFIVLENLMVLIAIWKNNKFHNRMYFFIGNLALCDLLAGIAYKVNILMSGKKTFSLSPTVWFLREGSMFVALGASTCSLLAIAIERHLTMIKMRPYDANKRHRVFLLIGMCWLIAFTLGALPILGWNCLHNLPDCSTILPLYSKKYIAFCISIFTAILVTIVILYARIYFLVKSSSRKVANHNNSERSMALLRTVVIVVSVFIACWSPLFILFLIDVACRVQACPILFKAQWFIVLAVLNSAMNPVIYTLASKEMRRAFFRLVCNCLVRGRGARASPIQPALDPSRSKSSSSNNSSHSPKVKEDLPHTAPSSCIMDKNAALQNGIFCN
S1P4 antag – antagonists of human S1P4 receptor | O95977 | S1P4-expressing cells, antagonist mode, reporter read-out | inhibition, % at 4.98 µM | hit rate 0.26% among 220,000 | AID 1510; in the data active = inhibition above about 29%
L major viab – reduces viability of Leishmania major promastigotes | AID 1063 | resazurin fluorescence viability | hit rate 9% among 200,000 | inhibition, % at 10 µM; in the data active = inhibition above about 50%;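 note: promastigotes grown with compound for 44 hours at 28 °C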
S1P4 agonist – agonists of human S1P4 receptor; O95977; S1P4-expressing cell line, agonist reporter assay; activation, % at 4.98 µM; hit rate 0.35% among 220,000; AID 1509; in the data active = activation above about 11%
A number is an active result; 0 = inactive; - = not tested or not shown. Many of the other results were omitted from the sample, so hits are more common in it than they were.

SMILES	MDM2 E3 inh	S1P3 antagonist	S1P4 antag	L major viab	S1P4 agonist
O=C(NNc1cccc(Cl)c1)c1cccnc1Oc1ccccc1	0	0	0	-	0
c1ccc(Cc2noc(CN3CCN(Cc4ccc5c(c4)OCO5)CC3)n2)cc1	0	0	0	90.0	0
c1cc2c(cc1-c1csc(NNC3=NCCCCC3)n1)OCCO2	0	0	0	0	0
CCN1C(=O)c2cccc3c(S(=O)(=O)Nc4ccccc4OC)ccc1c23	0	0	0	0	0
COc1ccccc1N1CCN(C2CCN(S(=O)(=O)c3ccc(C)cc3)CC2)CC1	0	0	0	-	0
COc1cccc(CNCc2ccc(SC)cc2)c1OC	0	-	0	0	0
CCN(CC)CC#CCC(O)(c1ccccc1)c1ccccc1	0	0	0	77.1	0
Cc1ccccc1C(=O)NC(=S)NCCN1CCOCC1	0	0	0	82.9	0
CCN(CC)CC(=O)Nc1ccc(-c2nc3cc(NC(=O)CN(CC)CC)ccc3o2)cc1	0	0	0	86.0	0
O=C1C(C=NCc2ccncc2)=C(O)c2ccccc21	0	-	0	0	0
CNC(=O)CSc1nnc(C2CC2)n1-c1ccccc1	0	0	0	0	0
O=C(OCCN1C(=O)c2cccc3c(N4CCOCC4)ccc(c23)C1=O)c1cc(Cl)cc(Cl)c1	0	0	0	71	0
Cc1ccc(NC(=O)CC2SC(=O)N(c3ccccc3)C2=O)cc1 (stereo not given)	0	-	0	0	0
CCOC(=O)c1c(NC(=O)CN2CCOCC2)sc(C(=O)NC)c1C	0	-	0	0	0
CCOc1ccccc1CN(Cc1ccco1)S(=O)(=O)c1ccc(-n2cnnn2)c(OC)c1	0	0	0	69	0
COc1ccc2c(c1)Cc1sc(NC(=O)c3ccco3)nc1-2	0	-	0	53.2	0
O=C(NNC(=O)c1ccc(F)cc1)C(=O)N1CCCCC1	0	0	0	95	0
Cc1ccc(C=Nc2ccc(N(C)C)cc2)o1	0	0	0	80	0
CC1CCCCN1C(=O)CSc1nc2cc3c(cc2c(=O)n1Cc1ccc2c(c1)OCO2)OCO3 (stereo not given)	0	-	0	54	0
CC(C)[C@H](NC(=O)c1ccc(F)cc1)C(=O)NC1=NCCS1	0	0	0	0	0
CCN1CCN(C(c2cc(OC)ccc2OC)c2nnnn2Cc2ccccc2)CC1 (stereo not given)	0	0	0	0	0
Cc1cc(N2CCCC2)nc2ccc(NC(=S)NC(C)C)cc12	0	0	0	99.4	0
Cc1cc2nnn(-c3nnc(-c4ccccc4)c4ccccc34)c2cc1C	0	-	0	0	0
CC1CCCC(C)N1C(=O)CSc1nnnn1-c1cccc2c1CCCC2 (stereo not given)	0	-	0	0	0
Cc1ccc(S(=O)(=O)NCC(=O)OCC(=O)NC(=O)NC2CCCC2)cc1	0	0	0	0	0
SMILES	MDM2 E3 inh	S1P3 antagonist	S1P4 antag	L major viab	S1P4 agonist
COc1cccc(Oc2cn[nH]c2-c2ccc(OC)cc2O)c1	0	0	0	0	0
Cc1ccc(Cl)cc1N1CCN(C(=O)c2ccc(NS(=O)(=O)c3c(C)noc3C)cc2)CC1	0	0	0	96	0
CCC(C)[C@H](NC(=O)Nc1ccc(C)cc1C)C(=O)O (stereo not given in full)	0	0	0	-	0
c1cncc(Cc2cc3ccccc3[nH]2)c1	0	0	0	50	0
O=C(N/N=C\c1ccccn1)c1ccccc1O	0	0	0	69	0
CCCCn1c(N2CCC(Cc3ccccc3)CC2)nc2c1c(=O)[nH]c(=O)n2C	0	0	0	78.4	0
CCOc1ccc(NC(=S)N2CCc3cc(OC)c(OC)cc3C2COc2ccc3c(C)cc(=O)oc3c2)cc1 (stereo not given)	0	0	0	0	0
Cc1cc(/C=N/NC(N)=S)c(C)n1-c1ccc(Cl)cc1	0	0	0	89	0
Cc1onc(-c2c(Cl)cccc2Cl)c1C(=O)N/N=C(\N)COc1ccc(Cl)cc1	0	-	0	97	0
CN(C)S(=O)(=O)NCc1ccc2c(c1)OCO2	0	0	0	0	0
O=C(CSc1nnc(-c2ccccc2)o1)NC1CCS(=O)(=O)C1 (stereo not given)	0	0	0	0	0
COC(=O)c1ccc(NC(=S)NC2CC3CCC2C3)cc1 (stereo not given)	0	0	0	73	0
Clc1ccc(-c2c[n+](Cc3ccc(Cl)c(Cl)c3)c3n2CCC3)cc1	0	0	0	99	0
Cc1nc([N+](=O)[O-])cn1CC(O)c1ccc(F)cc1 (stereo not given)	0	0	0	-	0
Cc1ccccc1NC(=O)CSc1nc(O)cc(=O)n1C	0	0	0	-	0
CN1CCN(c2ncnc3c2[nH]c2ccc(F)cc23)CC1	0	-	0	0	0
NCCCC[C@H]1CNC(=O)C(=O)N1CCC12CC3CC(CC(C3)C1)C2	0	-	-	-	-
CN1CCN(CC(=O)n2c3c(c4ccccc42)CCCC3)CC1	0	0	0	75.3	0
O=C(N/N=C/c1cc(Br)cc(Br)c1O)c1ccncc1	0	0	0	96	0
Cc1cc(C)cc(NC(=O)c2ccc3nc[nH]c3c2)c1	0	0	0	86	0
Cc1ccc(C)n1-c1ccc(C(=O)N/N=C/c2ccncc2)cc1	0	0	0	0	0
Cc1cccc(C)c1-n1c(C)nn(CC#N)c1=O	0	0	0	0	0
Cc1cccc(/C=N\NC(=O)c2sccc2-n2cccc2)c1	0	-	0	0	0
N#CCCN/N=C(/Cc1nc2ccccc2[nH]1)c1cccc(Cl)c1	0	-	0	77.6	0
CCOC(=O)/C=C/C(=O)Nc1ccccc1-c1ccccc1NC(=O)/C=C/C(=O)OCC	38.8	0	0	0	0
SMILES	MDM2 E3 inh	S1P3 antagonist	S1P4 antag	L major viab	S1P4 agonist
Cc1c(C(=O)OC(C)CCN(C)C)oc2ccccc12 (stereo not given)	0	0	0	85.4	0
CC(SCc1ccccc1)C(=O)Nc1ccccc1-c1ccccc1 (stereo not given)	0	0	0	57	0
Cc1oc(-c2ccccc2Cl)nc1CN(Cc1ccccn1)C[C@@H]1CCC(=O)N1	0	0	0	0	0
Fc1ccc(NC(=S)N2CCn3cccc3C2c2cccnc2)cc1 (stereo not given)	0	0	0	91	0
COc1ccc(C2CC(c3ccccc3)=NN2c2ccc(S(N)(=O)=O)cc2)cc1 (stereo not given)	0	0	0	0	0
O=C(CC1SC(N2CCOCC2)=NC1=O)Nc1cc([N+](=O)[O-])ccc1Cl (stereo not given)	0	0	0	0	0
CN1/C(=C\C(=O)COC(=O)Cn2nnc(-c3ccccc3)n2)C(C)(C)c2ccccc21	0	0	0	90	0
COc1ccc2nc(/C(C#N)=C\c3ccc(Oc4ccc([N+](=O)[O-])cn4)cc3)[nH]c2c1	0	0	0	0	0
COC(=O)c1c(NC(=O)Cn2cnc([N+](=O)[O-])n2)sc2c1CCC(C)C2 (stereo not given)	0	0	0	100	0
COc1ccc(-n2c(-c3ccc(F)cc3)cnc2SCC(=O)NCc2ccco2)cc1	0	-	0	100	0
CCOC(=O)c1ccc(Nc2nc(-c3cccnc3)nc3ccccc23)cc1	0	-	0	0	0
Cc1ccccc1/C=N/NC(=O)Cn1cnc([N+](=O)[O-])n1	0	-	0	0	0
CCCN1C2CCCC1CC(NC(=S)Nc1ccc(OC)cc1)C2 (stereo not given)	0	0	0	0	0
C=CCNC(=O)c1ccc(N(C)S(=O)(=O)c2ccc(OC)cc2)cc1	0	-	0	0	0
O=C(O)c1ccc(COc2ccccc2Cl)cc1	0	0	0	0	0
Brc1ccc(C2C3=C(Nc4ncnn42)c2ccccc2OC3c2ccncc2)cc1 (stereo not given)	0	-	0	75	0
O=C(Cn1cnc([N+](=O)[O-])n1)N/N=C/c1cc(Cl)ccc1O	0	0	0	100	0

High-throughput results as filed in PubChem BioAssay.
